# From PMC3060938 (Clinical cancer research : an official journal of the …, 2011)
# “And” between values parts separate entries of the source, which are not always exact repeats. Equal entries are not always repeated.
# Assays:
# [1] = Phase I dose escalation of weekly IV 17-DMAG: toxicity; type: in vivo, human
# Summary of the method: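 Weekly 1-h IV infusion, continuous, in 4-week cycles, of drug diluted to 0.1-1.0 mg/mL in 0.9% saline or 5% dextrose. Accelerated titration escalation from 2.5 mg/m2, up to 106 mg/m2. AEs graded by NCI-CTCAE v3.0. DLT assessed over the first 28 days. Cohorts expanded to 6 after DLT. MAD defined as ≥2/6 with DLT; MTD as the prior level with ≤1/6.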
# [2] = Plasma pharmacokinetics of 17-DMAG by HPLC-MS, non-compartmental analysis; type: in vivo, human
# Summary of the method: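 Sampled in course 1: pre-dose, at 30 and 60 min into the 1-h infusion, then 5 min to 96 h after infusion end. Heparinised blood held on ice, spun 252g for 5 min at 4°C, plasma kept at −80°C. Drug measured by validated HPLC-MS. Non-compartmental analysis with constant infusion input. Dose proportionality of AUC and Cmax assessed by linear regression.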
# HSP90 [3] = assay: Western blotting of HSP72, CDK4 and LCK in patients' PBMC; type: in vivo, human
# Summary of the method: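 Blood drawn pre-dose, at end of infusion and 1, 8, 24, 48 and 96 h post-dose, plus 24 h after the fifth weekly infusion. PBMC isolated by Ficoll-Hypaque and stored at −80°C. Lysates blotted for HSP72, CDK4 and LCK, with GAPDH as loading control. Each time-point visually compared with pre-treatment and scored 0-5 against a positive control.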
# HSP72 = HSP72 in PBMC and plasma by ELISA; type: in vivo, human
# Summary of the method: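 Human patients with advanced solid tumours received a weekly 1-h IV infusion of the test compound, given at 0.1-1.0 mg/mL in 0.9% saline or 5% dextrose. Blood was drawn pre-dose and 24 h post-dose. PBMC were Ficoll-Hypaque separated and stored at −80 °C. HSP72 was measured in PBMC (fmole/μg protein) and plasma (fmole/ml). Each cohort's mean change was compared with the first cohort's by one-tailed t-test (p ≤ 0.05).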
# HSP90 [4] = assay: Western blotting of HSP72, CDK4 and ERBB2 in paired tumor biopsies; type: in vivo, human
# Summary of the method: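 Tumour biopsies were taken before and 24 h after the first weekly 1-h IV dose, snap frozen and stored at −80 °C; five paired biopsies per cohort were planned. Lysates were western blotted for HSP72, CDK4 and ERBB2, with GAPDH loading control and HT29 positive control. Each band was scored 0-5 against pre-treatment; a one-point change counted. Signature: HSP72 induction plus CDK4 and/or ERBB2 depletion. Two blinded assessors verified results.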
# advanced solid tumors = assay: Tumor response; type: in vivo, human
# [5] = system: NCI 60 human tumor cell line panel; details: read-out: Mean IC50, no reference given; cited from earlier work
structure (smiles),measurement,setting,value
"CO[C@H]1/C=C\C=C(/C)C(=O)NC2=CC(=O)C(NCCN(C)C)=C(C[C@@H](C)C[C@H](OC)[C@H](O)[C@@H](C)/C=C(\C)[C@@H]1OC(N)=O)C2=O [17-DMAG, 17-dimethylaminoethylamino-17-demethoxygeldanamycin]",Treatment related death,[1]; 106mg/m^2,one treatment related death
same,Patients with dose limiting toxicity (DLT),[1]; 106 mg/m^2 weekly IV,2/4
same,"ALP (hepatic), adverse events related to 17-DMAG",[1]; Grade 1,2
same,"ALT (hepatic), adverse events related to 17-DMAG",[1]; Grade 1,2
same,"AST (hepatic), adverse events related to 17-DMAG",[1]; Grade 1,4
same,"Alopecia, adverse events related to 17-DMAG",[1]; Grade 1,2
same,"Anorexia, adverse events related to 17-DMAG",[1]; Grade 1,1
same,"Blurred vision, adverse events related to 17-DMAG",[1]; Grade 1,2
same,"Dehydration, adverse events related to 17-DMAG",[1]; Grade 1,1
same,"Depression, adverse events related to 17-DMAG",[1]; Grade 1,1
same,"Diarrhea, adverse events related to 17-DMAG",[1]; Grade 1,5
same,"Dizziness, adverse events related to 17-DMAG",[1]; Grade 1,1
same,"Dry eye, adverse events related to 17-DMAG",[1]; Grade 1,1
same,"Dry mouth, adverse events related to 17-DMAG",[1]; Grade 1,3
same,"Eosinophilia, adverse events related to 17-DMAG",[1]; Grade 1,1
same,"Fever, adverse events related to 17-DMAG",[1]; Grade 1,2
same,"Hand foot syndrome, adverse events related to 17-DMAG",[1]; Grade 1,1
same,"Heartburn, adverse events related to 17-DMAG",[1]; Grade 1,1
same,"High protein, adverse events related to 17-DMAG",[1]; Grade 1,1
same,"Hypergylcaemia, adverse events related to 17-DMAG",[1]; Grade 1,2
same,"Hypertension, adverse events related to 17-DMAG",[1]; Grade 1,3
same,"Hyperuricaemia, adverse events related to 17-DMAG",[1]; Grade 1,1
same,"Hypocalcaemia, adverse events related to 17-DMAG",[1]; Grade 1,1
same,"Hypokalaemia, adverse events related to 17-DMAG",[1]; Grade 1,2
same,"Hyponatraemia, adverse events related to 17-DMAG",[1]; Grade 1,3
same,"Limb edema, adverse events related to 17-DMAG",[1]; Grade 1,2
same,"Low eosinophils, adverse events related to 17-DMAG",[1]; Grade 1,1
same,"Low hematocrit, adverse events related to 17-DMAG",[1]; Grade 1,1
same,"Low red cell count, adverse events related to 17-DMAG",[1]; Grade 1,1
same,"Low urea, adverse events related to 17-DMAG",[1]; Grade 1,1
same,"Lymphopenia, adverse events related to 17-DMAG",[1]; Grade 1,2
same,"Muscle spasm, adverse events related to 17-DMAG",[1]; Grade 1,1
same,"Nausea, adverse events related to 17-DMAG",[1]; Grade 1,5
same,"Neuropathy, adverse events related to 17-DMAG",[1]; Grade 1,1
same,"Nightmares, adverse events related to 17-DMAG",[1]; Grade 1,1
same,"Ocular surface disease, adverse events related to 17-DMAG",[1]; Grade 1,2
same,"Oliguria, adverse events related to 17-DMAG",[1]; Grade 1,1
same,"Pain, Abdomen, adverse events related to 17-DMAG",[1]; Grade 1,1
same,"Pain, Headache, adverse events related to 17-DMAG",[1]; Grade 1,1
same,"Pain, Joint, adverse events related to 17-DMAG",[1]; Grade 1,5
same,"Pain, Limb, adverse events related to 17-DMAG",[1]; Grade 1,1
same,"Pain, Myalgia, adverse events related to 17-DMAG",[1]; Grade 1,2
same,"Proteinuria, adverse events related to 17-DMAG",[1]; Grade 1,3
same,"Raised CK, adverse events related to 17-DMAG",[1]; Grade 1,1
same,"Raised amylase, adverse events related to 17-DMAG",[1]; Grade 1,1
same,"Raised bilirubin (hepatic), adverse events related to 17-DMAG",[1]; Grade 1,1
same,"Raised leucocytes, adverse events related to 17-DMAG",[1]; Grade 1,1
same,"Raised neutrophils, adverse events related to 17-DMAG",[1]; Grade 1,2
same,"Rash, adverse events related to 17-DMAG",[1]; Grade 1,1
same,"Sinus tachycardia, adverse events related to 17-DMAG",[1]; Grade 1,1
same,"Thrombocytopenia, adverse events related to 17-DMAG",[1]; Grade 1,3
same,"Vivid dreams, adverse events related to 17-DMAG",[1]; Grade 1,1
same,"Voice change, adverse events related to 17-DMAG",[1]; Grade 1,1
same,"Vomiting, adverse events related to 17-DMAG",[1]; Grade 1,2
same,"Weight loss, adverse events related to 17-DMAG",[1]; Grade 1,1
same,"ALP (hepatic), adverse events related to 17-DMAG",[1]; Grade 2,1
same,"ALT (hepatic), adverse events related to 17-DMAG",[1]; Grade 2,1
same,"Anorexia, adverse events related to 17-DMAG",[1]; Grade 2,1
same,"Blurred vision, adverse events related to 17-DMAG",[1]; Grade 2,2
same,"Diarrhea, adverse events related to 17-DMAG",[1]; Grade 2,1
same,"Dry eye, adverse events related to 17-DMAG",[1]; Grade 2,2
same,"Eye (herpes simplex), adverse events related to 17-DMAG",[1]; Grade 2,1
same,"Fatigue, adverse events related to 17-DMAG",[1]; Grade 2,2
same,"Fever, adverse events related to 17-DMAG",[1]; Grade 2,1
same,"Keratitis, adverse events related to 17-DMAG",[1]; Grade 2,2
same,"Nausea, adverse events related to 17-DMAG",[1]; Grade 2,1
same,"Pain, Joint, adverse events related to 17-DMAG",[1]; Grade 2,2
same,"Vomiting, adverse events related to 17-DMAG",[1]; Grade 2,4
same,"ALT (hepatic), adverse events related to 17-DMAG",[1]; Grade 3,1
same,"AST (hepatic), adverse events related to 17-DMAG",[1]; Grade 3,1
same,"Acidosis, adverse events related to 17-DMAG",[1]; Grade 3,1
same,"Creatinine, adverse events related to 17-DMAG",[1]; Grade 3,1
same,"Dehydration, adverse events related to 17-DMAG",[1]; Grade 3,1
same,"Diarrhea, adverse events related to 17-DMAG",[1]; Grade 3,1
same,"Fatigue, adverse events related to 17-DMAG",[1]; Grade 3,1
same,"Hyponatraemia, adverse events related to 17-DMAG",[1]; Grade 3,1
same,"Lymphopenia, adverse events related to 17-DMAG",[1]; Grade 3,1
same,"Thrombocytopenia, adverse events related to 17-DMAG",[1]; Grade 3,1
same,"γGT (hepatic), adverse events related to 17-DMAG",[1]; Grade 3,1
same,"AST (hepatic), adverse events related to 17-DMAG",[1]; Grade 4,1
same,"Hypotension, adverse events related to 17-DMAG",[1]; Grade 4,1
same,"Renal failure, adverse events related to 17-DMAG",[1]; Grade 5,1
same,Tolerability,[1]; doses ≤ 80mg/m^2,well tolerated
same,Maximum tolerated dose (MTD),"[1]; weekly IV, patients with advanced solid tumors",80 mg/m^2
same,Recommended Phase II dose,"[1]; weekly, IV",80 mg/m^2
same,Half life,"[2]; dose 40.0 mg/m^2, 1 hr IV infusion, 3 patients",21.5 ± 4.3 (19.7) hr
same,Half life,"[2]; dose 80.0 mg/m^2, 1 hr IV infusion, 8 patients",27.8 ± 7.1 (25.4) hr
same,Cmax,"[2]; human, intravenous, 80 mg/m2",2680 nM
same,Vd,"[2]; human, intravenous, 80 mg/m2",385 L
same,clearance,"[2]; human, intravenous, 80 mg/m2",315 mL/min
same,AUC,"[2]; human, iv, 2.5 mg/m^2",0.581 ± 0.236 µM·h
same,Cmax,"[2]; human, iv, 2.5 mg/m^2",64.1 ± 19.7 nM
same,clearance,"[2]; human, iv, 2.5 mg/m^2",218 mL/min
same,half-life,"[2]; human, iv, 2.5 mg/m^2",25.2 ± 12.9 h
same,AUC,"[2]; human, iv, 5 mg/m^2",0.864 ± 0.651 µM·h
same,Cmax,"[2]; human, iv, 5 mg/m^2",85.4 ± 55.2 nM
same,clearance,"[2]; human, iv, 5 mg/m^2",858 mL/min
same,half-life,"[2]; human, iv, 5 mg/m^2",18.4 ± 7.5 h
same,AUC,"[2]; human, iv, 20 mg/m^2",3.73 ± 2.04 µM·h
same,Cmax,"[2]; human, iv, 20 mg/m^2",480 ± 176 nM
same,clearance,"[2]; human, iv, 20 mg/m^2",345 mL/min
same,half-life,"[2]; human, iv, 20 mg/m^2",28.7 ± 14.2 h
same,AUC,"[2]; human, iv, 40 mg/m^2",6.51 ± 3.22 µM·h
same,Cmax,"[2]; human, iv, 40 mg/m^2",957 ± 248 nM
same,clearance,"[2]; human, iv, 40 mg/m^2",322 mL/min
same,AUC,"[2]; human, iv, 80 mg/m^2",12.7 ± 2.87 µM·h
same,Cmax,"[2]; human, iv, 80 mg/m^2",2680 ± 1320 nM
same,clearance,"[2]; human, iv, 80 mg/m^2",315 mL/min
same,AUC,"[2]; human, iv, 106 mg/m^2",32.3 ± 16.3 µM·h
same,Cmax,"[2]; human, iv, 106 mg/m^2",3750 ± 1370 nM
same,clearance,"[2]; human, iv, 106 mg/m^2",213 mL/min
same,half-life,"[2]; human, iv, 106 mg/m^2",24.7 ± 1.8 h
same,Dose at which transient HSP72 induction (< 24 hours) was detected in PBMCs,HSP90 [3],≥ 5 mg/m^2
same,Dose at which CDK4 depletion was demonstrated in PBMC,HSP90 [3]; some patients,≥ 80 mg/m^2
same,Mean plasma HSP72 change between dose levels,"HSP72; 24 hours after 17-DMAG, compared with first dose cohort",did not differ
same,Dose at which HSP72 induction was detected in PBMC,"HSP72; ELISA (DELFIA), 24 hours after 17-DMAG",≥ 20 mg/m^2
same,Mean HSP72 plasma level post 17-DMAG,HSP72; all other patients (without DLT),86 ± 140 fmol/mL
same,Highest HSP72 plasma levels post 17-DMAG,"HSP72; the 2 patients with DLT (106 mg/m^2), individual values",1250 fmol/mL and 5610 fmol/mL
same,HSP90 inhibition in tumor,"HSP90 [4]; 106 mg/m^2, single set of samples",confirmed
same,Patients with HSP90 inhibition detected in tumor,HSP90 [4]; 24 hrs after 80mg/m^2,3/5
same,Tumors with HSP72 induced,HSP90 [4]; 24 hrs after 80mg/m^2,4/5
same,Tumors with client protein depletion (CDK4 or ERBB2),HSP90 [4]; 24 hrs after 80mg/m^2,3/5
same,Time on treatment before PD,"advanced solid tumors; patient with CRPC and complete response, 5mg/m^2 escalated to 20mg/m^2",124 weeks
same,Best tumor response,"advanced solid tumors; patient with CRPC, 5mg/m^2 escalated to 20mg/m^2, confirmed by CT and PSA",complete response
same,Time on study with stable disease,"advanced solid tumors; patient with CRPC, 20mg/m^2",59 weeks
same,Time on study with stable disease,"advanced solid tumors; patient with chondrosarcoma, 5mg/m^2 escalated to 20mg/m^2",28 weeks
same,Time on study with stable disease,"advanced solid tumors; patient with clear cell renal cancer, 80mg/m^2",76 weeks
same,Time on treatment before PD,"advanced solid tumors; patient with metastatic melanoma and partial response, 40mg/m^2",159 weeks
same,Best tumor response,"advanced solid tumors; patient with metastatic melanoma, 40mg/m^2",partial response
same,Patients with progressive disease (PD),"advanced solid tumors; twenty patients evaluable, all dose levels",Nine
same,IC50,[5],63 nM
